Sampled rows, rich in hits. Any-hit rate of the full collection: about 2.2%.
Ba/F3 V617F tox = reduced viability of JAK2V617F-dependent Ba/F3 cells, primary screen, JAK2V617F inhibitor project, cell-based, Ba/F3 EpoR-JAK2V617F, luminescence. ATP luminescence. AID 1446, 2008. inhibition, % at 5.6 µM. 220,000 compounds, 1.1% hits;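 active = inhibition above the campaign mean plus 3 SD over all tested compounds, cut at about 24% in these data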;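 also: cytokine-independent growth of Ba/F3 cells driven by EpoR plus mutant JAK2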
MT stabilizer = microtubule stabilizers in HeLa cells, primary screen, imaging, high-content imaging; HeLa tubulin immunostaining HCS, 24 h; share of cells brighter than vehicle mean+2SD; % tubulin-high responders, % at 10 µM; 200,000 compounds, 0.83% hits;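 active = plate Z-score above 3 for both tubulin-high and condensed-nucleus cell shares, with cell loss under 80%, at 10 µM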;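 also: anti alpha tubulin signal scored within the nucleus-defined area of each cell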
IEC-6 cytotox = cytotoxicity in IEC-6 intestinal epithelial cells, primary screen, cytotoxicity control for KLF5 inhibitor project, cell-based, luminescence; inhibition, % at 5 µM; AID 1825, 2009; IEC-6 cytotoxicity, luminescence viability; 290,000 compounds, 0.78% hits
APP 5UTR inh = inhibitors of APP translation via 5'UTR reporter, primary screen, APP 5'UTR luciferase, SH-SY5Y cells. SH-SY5Y APP 5'UTR-luciferase reporter, luminescence. inhibition, % at 2 µM. 190,000 compounds, 0.82% hits. AID 1285, 2008;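 active = inhibition above a set limit, derived from the sample mean plus 3 SD, cut at about 45% in these data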
bCat nuc transl = modulators of beta-catenin nuclear translocation, primary screen, imaging, HeLa cells, immunofluorescence, high-content. nuclear translocation activity, % at 5 µM. 190,000 compounds, 0.3% hits. AID 1665, 2009;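 active = nuclear translocation activity above 50% at 5 µM, with a well cell count of 50 or more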;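 also: per-cell ratio of nuclear to cytoplasmic median beta-catenin stain intensity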
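Test system: human HeLa cells, endogenous beta-catenin. Times: 24 h compound exposure, 37°C. Measured by: beta-catenin immunofluorescence imaging with DAPI.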
BaF3 tox = parental Ba/F3 cell viability inhibition, counter-screen for JAK2V617F inhibitor project, murine pro-B, CellTiter-Glo luminescence; 220,000 compounds, 1.1% hits; CellTiter-Glo ATP luminescence; AID 1486, 2009; inhibition, % at 5.6 µM;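 active = inhibition above a per-campaign cutoff, the mean inhibition of all tested compounds plus 3 SD, cut at about 27% in these data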
BaF3 parental 2 = parental Ba/F3 cell viability inhibition, counter-screen for JAK2V617F inhibitor project, murine pro-B, CellTiter-Glo luminescence | AID 1520, 2009 | inhibition, % at 5.6 µM | 580 compounds, 31% hits | shares compounds with Ba/F3 V617F tox | cells kept alive by added IL-3;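 active = cell growth inhibition above the hit limit set in the earlier mutant JAK2 cell screen, cut at about 27% in these data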
JAK2V617F conf = viability loss in Ba/F3 EpoR-JAK2V617F cells, confirmation, JAK2V617F inhibitor project, cell-based, luminescence, triplicate; 580 compounds, 66% hits; CellTiter-Glo luminescence; inhibition, % at 5.6 µM; shares compounds with Ba/F3 V617F tox;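 active = mean inhibition above the hit cutoff derived in the earlier primary screen, cut at about 25% in these data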;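 also: higher means lower luminescence from reduced cell ATP and viability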
IEC-6 cytotox cf = cytotoxic compounds in IEC-6 epithelial cells, confirmation, cytotoxicity control, cell-based, luminescence. IEC-6 rat intestinal epithelial viability. shares compounds with IEC-6 cytotox. inhibition, % at 5 µM. AID 1907, 2009. 1,900 compounds, 63% hits
Of the large screens only hits and unclear results are named; the others gave an inactive call (follow-up assays come after a bar, where shown). Rule as the data show it, unless noted: active = inhibition above about 22%; inactive = the rest.

CCOC(=O)c1nc2c(ccc3ccccc32)cc1C	none (no result: MT stabilizer, APP 5UTR inh)
COc1cccc(N(C(=O)CCl)C(C(=O)NCCc2ccccc2)c2cccs2)c1 (centres undefined)	Ba/F3 V617F tox 99, IEC-6 cytotox 87 | BaF3 parental 2 inactive | JAK2V617F conf 99 | IEC-6 cytotox cf 41
Nc1nc(CCl)nc(N(c2ccccc2)c2ccccc2)n1	Ba/F3 V617F tox 97, IEC-6 cytotox 90 (no result: MT stabilizer, APP 5UTR inh) | BaF3 parental 2 inactive | JAK2V617F conf 99 | IEC-6 cytotox cf inactive
BrC(=C\c1ccccc1)/C=N/n1cnnc1	Ba/F3 V617F tox 65, IEC-6 cytotox 75, APP 5UTR inh 79 | BaF3 parental 2 55 | JAK2V617F conf 96 | IEC-6 cytotox cf 26
CC(=O)c1cccc(CN2CCC(C(=O)Nc3ccc(-c4cccc(C)c4)cc3)CC2)c1	none (no result: Ba/F3 V617F tox, MT stabilizer, APP 5UTR inh, bCat nuc transl, BaF3 tox)
COCCNC(=S)NC(=O)c1ccc(C(C)(C)C)cc1	none
CCOC(=O)c1[nH]c(C)c(C(=O)N2CCN(c3ccccc3)CC2)c1C	none
COc1cccc(N/C(C)=C/C(=O)c2ccc(Br)cc2)c1	none
Cn1cc(Br)c(C(=O)N/N=C/c2cc3c(cc2Cl)OCO3)n1	none (no result: Ba/F3 V617F tox, MT stabilizer, APP 5UTR inh, bCat nuc transl, BaF3 tox)
COc1ccc(NC(=O)Cc2ccc(Cl)c(Cl)c2)cn1	none
Cc1nn2c(NCc3ccccn3)c3c(nc2c1-c1ccccc1)CCC3	Ba/F3 V617F tox 48, IEC-6 cytotox 95 (no result: MT stabilizer, APP 5UTR inh) | BaF3 parental 2 inactive | JAK2V617F conf 59 | IEC-6 cytotox cf inactive
COc1ccc(N(C(=O)CCl)C(C(=O)NCCc2ccccc2)c2cccs2)cc1Cl (centres undefined)	Ba/F3 V617F tox 101, IEC-6 cytotox 78 | BaF3 parental 2 inactive | JAK2V617F conf 99 | IEC-6 cytotox cf 42
O=C1C2C3C=CC(CC3)C2C(=O)N1c1ccc2c(c1)OCO2 (centres undefined)	none
CCOc1cc(C2C3=C(CCCC3=O)NC3=C2C(=O)CCC3)cc(Cl)c1O	none (no result: Ba/F3 V617F tox, MT stabilizer, IEC-6 cytotox, APP 5UTR inh, BaF3 tox)
CCCCN=C1NC(=O)C(CC(=O)NCCc2ccc(OC)cc2)S1 (centres undefined)	none
COc1ccc(OC)c2c1C(=O)C(Cl)=C(Cl)C2=O	Ba/F3 V617F tox 66, IEC-6 cytotox 86 (no result: MT stabilizer, APP 5UTR inh) | BaF3 parental 2 84 | JAK2V617F conf 92 | IEC-6 cytotox cf 63
Cc1cc(=O)n(C)c2ccc(S(=O)(=O)N3CCOCC3)cc12	none (no result: Ba/F3 V617F tox, MT stabilizer, APP 5UTR inh, bCat nuc transl, BaF3 tox)
NC(=O)c1cc2c3ccccc3ccn2c1-c1ccccc1	Ba/F3 V617F tox 70, IEC-6 cytotox 38, bCat nuc transl 102 (no result: MT stabilizer, APP 5UTR inh) | BaF3 parental 2 63 | JAK2V617F conf 95 | IEC-6 cytotox cf 61
N#CC1=C(N)Oc2cc(N)ccc2C1c1ccc(Cl)cc1 (centres undefined)	none (no result: Ba/F3 V617F tox, MT stabilizer, APP 5UTR inh, bCat nuc transl, BaF3 tox)
CCS(=O)(=O)CCSc1nc2ccccc2s1	none
CS(=O)(=O)c1nc(-c2ccco2)cc(C(F)(F)F)n1	Ba/F3 V617F tox 42, IEC-6 cytotox 25 | BaF3 parental 2 inactive | JAK2V617F conf 70 | IEC-6 cytotox cf 36
COC(=O)c1ccc(/C=N/NC(=S)NC(C)C)cc1	none (no result: MT stabilizer, APP 5UTR inh)
Cc1noc(C)c1CSc1nc2ccccc2c(=O)n1-c1ccccc1	Ba/F3 V617F tox 29, MT stabilizer 42, IEC-6 cytotox 30 | BaF3 parental 2 33 | JAK2V617F conf 54 | IEC-6 cytotox cf 38
COc1ccc(/C=N/Nc2ccc(C(=O)O)cc2)cc1Br	none (no result: bCat nuc transl)
COc1ccc(NC(=O)/C(Cl)=C(/Cl)S(=O)(=O)Cc2ccc(C)cc2)cn1	Ba/F3 V617F tox 33, IEC-6 cytotox 23, APP 5UTR inh 86 (no result: bCat nuc transl) | BaF3 parental 2 88 | JAK2V617F conf 98 | IEC-6 cytotox cf 43
CCc1nnc(N/N=C/c2ccccc2Cl)n1N	Ba/F3 V617F tox 25, IEC-6 cytotox 100 | BaF3 parental 2 inactive | JAK2V617F conf inactive | IEC-6 cytotox cf inactive
COc1ccc(OCCCC(=O)Nc2cccc(C(C)=O)c2)cc1	Ba/F3 V617F tox 73, IEC-6 cytotox 89 | BaF3 parental 2 inactive | JAK2V617F conf inactive | IEC-6 cytotox cf inactive
O=C(CCl)NCc1cc(-c2ccc(Cl)cc2)no1	Ba/F3 V617F tox 24, IEC-6 cytotox 24 | BaF3 parental 2 inactive | JAK2V617F conf 75 | IEC-6 cytotox cf 31
O=C(NC1CCCc2ccccc21)c1n[nH]c(=O)c2ccccc12 (centres undefined)	Ba/F3 V617F tox 24, IEC-6 cytotox 23 | BaF3 parental 2 inactive | JAK2V617F conf 42 | IEC-6 cytotox cf 34
COc1cc(C)c(C(C)C)cc1S(=O)(=O)n1cnc(C)c1	Ba/F3 V617F tox 63, MT stabilizer 14, IEC-6 cytotox 36, bCat nuc transl 93 | BaF3 parental 2 61 | JAK2V617F conf 92 | IEC-6 cytotox cf 51
O=C(N/N=C/c1ccccc1Cl)c1[nH]c2ccc(Br)cc2c1-c1ccccc1	Ba/F3 V617F tox 47, IEC-6 cytotox 56, APP 5UTR inh 96, bCat nuc transl 94 | BaF3 parental 2 88 | JAK2V617F conf 100 | IEC-6 cytotox cf 70
Oc1c(C(Nc2cccc(C(F)(F)F)c2)c2ccncc2)ccc2cccnc12 (centres undefined)	none
O=C(CCl)N=c1sccn1Cc1cccc2ccccc12	Ba/F3 V617F tox 102, IEC-6 cytotox 92 | BaF3 parental 2 inactive | JAK2V617F conf 99 | IEC-6 cytotox cf inactive
COc1cc(OC)cc(C(=O)N[C@H](C(=O)OCC(N)=O)C(C)C)c1	none (no result: bCat nuc transl)
O=C(/C=C/NCc1cccnc1)c1ccc(-c2ccccc2)cc1	none (no result: Ba/F3 V617F tox, MT stabilizer, APP 5UTR inh, bCat nuc transl, BaF3 tox)
O=C1N(c2ccccc2)C[C@@H]2C[C@@H](c3cc4ccccc4o3)N3CCC[C@@]123	Ba/F3 V617F tox 101, IEC-6 cytotox 38, APP 5UTR inh 95 | BaF3 parental 2 107 | JAK2V617F conf 99 | IEC-6 cytotox cf 97
CCC(=O)N1CCN(c2ccc(NC(=O)c3ccc([N+](=O)[O-])o3)cc2)CC1	Ba/F3 V617F tox 34, IEC-6 cytotox 97, APP 5UTR inh 48 | BaF3 parental 2 45 | JAK2V617F conf 95 | IEC-6 cytotox cf 51
CC(C)(C)c1csc(Sc2ncccc2[N+](=O)[O-])n1	none (no result: MT stabilizer, APP 5UTR inh)
COc1ccc(N(C(=O)c2ccco2)C(C(=O)NC2CCCCC2)c2cccs2)cc1OC (centres undefined)	none

Source: PubChem BioAssay
